Ki, Ratio and inhibition data for two compounds are collected here from ChEMBL document CHEMBL1131058, “Studies on quinazolines and 1,2,4-benzothiadiazine 1,1-dioxides. 8.1, 2 synthesis and pharmacological evaluation of tricyclic fused quinazolines and 1,2,4-benzothiadiazine 1,1-dioxides as potential alpha1-adrenoceptor antagonists” (J Med Chem, 1998).

The target in experiment [1] is T1, D(2) dopamine receptor (Homo sapiens, UniProt P14416). The experiment in a line: Compound is evaluated for binding affinity towards recombinant human Dopamine receptor D2 using [3H]spiperone in CHO cells. Format: cell-based. In outline:
(§1)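 Contract radioligand competition binding. Sources: 5-HT1 and 5-HT1A in rat brain cortex; 5-HT2 and σ2 in rat brain; σ in guinea pig brain; D2, rhD2 and rhD3 in CHO cells with [³H]spiperone; H1 in guinea pig lung with [³H]pyrilamine. Inhibition constants reported; no constant given where inhibition at 10 µM was below 50%.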

Experiment [2] deals with T2, Alpha-2B adrenergic receptor (Homo sapiens, UniProt P18089).
T2 sequence (P18089 whole entry): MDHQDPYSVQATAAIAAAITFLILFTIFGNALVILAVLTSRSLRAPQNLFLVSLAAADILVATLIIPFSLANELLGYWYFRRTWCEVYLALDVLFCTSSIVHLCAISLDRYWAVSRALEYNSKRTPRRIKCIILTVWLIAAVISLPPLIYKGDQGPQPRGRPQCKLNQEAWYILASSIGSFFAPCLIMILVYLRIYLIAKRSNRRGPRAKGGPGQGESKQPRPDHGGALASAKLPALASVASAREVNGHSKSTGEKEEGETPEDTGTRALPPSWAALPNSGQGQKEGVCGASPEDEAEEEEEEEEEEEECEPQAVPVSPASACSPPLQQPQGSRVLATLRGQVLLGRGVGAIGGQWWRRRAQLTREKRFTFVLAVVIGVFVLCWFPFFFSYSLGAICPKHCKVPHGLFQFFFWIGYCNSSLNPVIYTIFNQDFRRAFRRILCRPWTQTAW
The experiment in a line: Compound is evaluated for binding affinity towards Alpha-2B adrenergic receptor using [3H]yohimbine.

For experiment [3], the target named is Histamine H1 receptor (Cavia porcellus, UniProt P31389). The experiment in a line: Compound is evaluated for binding affinity towards Histamine H1 receptor using [3H]pyrilamine in guinea pig lung. Format: tissue-based. The method in brief:
as §1

Experiment [4] is described as follows: Selectivity ratio for binding affinity towards alpha2 and alpha-1 adrenoceptors. In outline: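 Ratio of α2 Ki ([³H]clonidine binding) to α1 Ki ([³H]prazosin binding), both measured in rat cortical membrane competition assays.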
Experiment [5] deals with T3, Alpha-1B adrenergic receptor (Rattus norvegicus, UniProt P15823).
T3 sequence (P15823 whole entry): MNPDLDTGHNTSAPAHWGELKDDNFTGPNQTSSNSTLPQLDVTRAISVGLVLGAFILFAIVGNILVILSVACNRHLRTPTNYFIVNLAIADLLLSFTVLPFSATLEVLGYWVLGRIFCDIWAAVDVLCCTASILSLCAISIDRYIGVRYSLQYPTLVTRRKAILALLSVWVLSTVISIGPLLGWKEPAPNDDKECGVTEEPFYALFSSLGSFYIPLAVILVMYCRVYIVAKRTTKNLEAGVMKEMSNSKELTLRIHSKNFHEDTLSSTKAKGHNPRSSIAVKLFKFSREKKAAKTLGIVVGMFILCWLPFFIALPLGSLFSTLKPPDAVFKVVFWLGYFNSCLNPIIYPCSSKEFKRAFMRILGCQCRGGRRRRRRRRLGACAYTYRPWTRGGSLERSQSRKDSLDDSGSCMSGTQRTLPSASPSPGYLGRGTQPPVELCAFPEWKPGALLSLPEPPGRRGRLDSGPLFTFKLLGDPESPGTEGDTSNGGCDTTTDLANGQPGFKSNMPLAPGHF
The experiment in a line: Displacement of [3H]prazosin from Alpha-1B adrenergic receptor of rat liver membrane. In outline:
(§2)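 Triplicate competition binding against 0.2-0.25 nM [³H]prazosin in Tris buffer pH 7.4, 30 min at room temperature. Competitor range 0.1-200 nM. Nonspecific binding defined with 10 µM phentolamine. Reaction stopped by GF/B filtration with two cold Tris washes. Membrane protein 300-400 µg per assay. Ki calculated from the data; mean ± SEM of 3-6 experiments.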
In general terms: Displacement assays read how much labelled ligand stays bound in the presence of the test substance.

Experiment [6] has as its target Serotonin 1 (5-HT1) receptor (Rattus norvegicus, UniProt P28564+P30940+P19327+P28565). The experiment is described as follows: Compound is evaluated for binding affinity towards 5-hydroxytryptamine 1 receptor using [3H]5-HT in rat brain cortex. Format: tissue-based. In outline: as §1
Experiment [7] addresses T4, Alpha-2A adrenergic receptor (Homo sapiens, UniProt P08913).
T4 sequence (P08913 whole entry): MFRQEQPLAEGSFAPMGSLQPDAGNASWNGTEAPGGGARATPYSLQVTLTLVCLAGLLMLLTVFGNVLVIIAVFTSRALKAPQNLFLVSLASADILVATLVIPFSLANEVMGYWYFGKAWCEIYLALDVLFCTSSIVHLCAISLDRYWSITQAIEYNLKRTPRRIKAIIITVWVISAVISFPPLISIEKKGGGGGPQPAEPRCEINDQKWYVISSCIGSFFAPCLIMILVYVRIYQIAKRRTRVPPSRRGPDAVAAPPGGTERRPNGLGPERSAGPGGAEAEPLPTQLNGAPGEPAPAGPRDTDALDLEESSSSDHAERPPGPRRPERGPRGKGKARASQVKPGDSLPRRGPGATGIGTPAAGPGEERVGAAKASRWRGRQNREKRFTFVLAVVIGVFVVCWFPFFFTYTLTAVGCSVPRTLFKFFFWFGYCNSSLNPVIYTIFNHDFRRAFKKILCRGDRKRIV
The experiment is described as follows: Compound is evaluated for binding affinity towards Alpha-2A adrenergic receptor using [3H]MK912.

Experiment [8] has as its target Sigma 2 receptor. The experiment in a line: (§3) Binding affinity towards Sigma 2 receptor using [3H]ifenprodil in rat brain. Format: tissue-based. In outline: as §1
The target in experiment [9] is T5, Alpha-1A adrenergic receptor (Rattus norvegicus, UniProt P43140).
T5 sequence (P43140 whole entry): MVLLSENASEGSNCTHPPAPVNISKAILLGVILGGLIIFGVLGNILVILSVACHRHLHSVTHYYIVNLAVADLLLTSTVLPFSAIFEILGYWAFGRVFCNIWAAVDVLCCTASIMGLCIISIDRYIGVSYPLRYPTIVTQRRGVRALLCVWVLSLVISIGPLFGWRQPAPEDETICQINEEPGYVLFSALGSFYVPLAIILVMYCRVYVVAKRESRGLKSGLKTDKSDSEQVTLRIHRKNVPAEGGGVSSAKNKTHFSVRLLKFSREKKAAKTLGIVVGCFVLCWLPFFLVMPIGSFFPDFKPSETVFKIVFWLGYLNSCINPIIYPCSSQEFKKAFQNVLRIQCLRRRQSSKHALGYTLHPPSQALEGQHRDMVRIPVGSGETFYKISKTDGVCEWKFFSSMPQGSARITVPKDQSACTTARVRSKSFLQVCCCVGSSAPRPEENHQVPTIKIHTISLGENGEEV
The experiment is described as follows: Displacement of [3H]prazosin from Alpha-1A adrenergic receptor of rat submaxillary gland membranes. Format: cell membranes, Membrane. The method in brief: as §2

Experiment [10] addresses T6, 5-hydroxytryptamine receptor 1A (Rattus norvegicus, UniProt P19327).
T6 sequence (P19327 whole entry): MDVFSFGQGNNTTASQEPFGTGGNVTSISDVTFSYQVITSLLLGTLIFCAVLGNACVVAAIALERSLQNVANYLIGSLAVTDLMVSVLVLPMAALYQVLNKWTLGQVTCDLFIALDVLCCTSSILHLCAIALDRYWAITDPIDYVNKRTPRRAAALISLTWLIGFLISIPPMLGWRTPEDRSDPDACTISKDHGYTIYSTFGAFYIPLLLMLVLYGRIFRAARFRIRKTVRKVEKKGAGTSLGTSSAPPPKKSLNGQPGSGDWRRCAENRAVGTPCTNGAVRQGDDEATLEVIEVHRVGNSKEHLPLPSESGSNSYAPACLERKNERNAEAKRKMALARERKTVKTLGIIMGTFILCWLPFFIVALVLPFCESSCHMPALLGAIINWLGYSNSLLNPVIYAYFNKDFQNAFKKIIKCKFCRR
The experiment is described as follows: Compound is evaluated for binding affinity towards 5-hydroxytryptamine 1A receptor using [3H]-8-OH- -DPAT in rat brain cortex. Format: tissue-based. In outline:
as §1

The target of experiment [11] is Sodium channel alpha subunits; brain (Types I, II, III) (Rattus norvegicus, UniProt P04775+P04774+P08104). The experiment is described as follows: Displacement of [3H]batrachotoxin from rat brain sodium channel. Format: tissue-based. The method in brief:
(§4)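 Radioligand competition binding was done by an outside contract lab (Pan Lab). Inhibition constants (Ki) were derived from displacement of the stated tritiated ligand. Each compound was tested at 10 µM. Where inhibition at that concentration stayed below 50%, no Ki was reported.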

Experiment [12] concerns the target Serotonin 2 (5-HT2) receptor (Rattus norvegicus, UniProt P30994+P08909+P14842). The experiment in a line: Compound is evaluated for binding affinity towards 5-hydroxytryptamine 2 receptor using [3H]ketanserin in rat brain. Format: tissue-based. The method in brief:
as §1

Experiment [13] has as its target T1, D(2) dopamine receptor. The experiment in a line: Compound is evaluated for binding affinity towards Dopamine receptor D2 using [3H]spiperone in CHO cells at 10 uM. Format: cell-based.
In experiment [14] the target is T7, D(3) dopamine receptor (Homo sapiens, UniProt P35462). The experiment in a line: Compound is evaluated for binding affinity towards recombinant human Dopamine receptor D3 using [3H]spiperone in CHO cells at 10 uM. Format: cell-based. In outline:
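Single-concentration screen at 10 µM in contract radioligand binding assays. Records whether inhibition of specific radioligand binding stayed below 50%.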

Experiment [15] concerns the target Serotonin 1 (5-HT1) receptor (Rattus norvegicus) (UniProt P28564+P30940+P19327+P28565). The experiment is described as follows: Compound is evaluated for binding affinity towards 5-hydroxytryptamine 1 receptor using [3H]5-HT in rat brain cortex at 10 uM. Format: tissue-based. The method in brief: as §4
For experiment [16], the target named is Alpha-2A adrenergic receptor (Homo sapiens) (UniProt P08913). The experiment in a line: Compound is evaluated for binding affinity towards Alpha-2A adrenergic receptor using [3H]MK912 at 10 uM.
Experiment [17] concerns the target Sodium channel alpha subunits; brain (Types I, II, III) (Rattus norvegicus) (UniProt P04775+P04774+P08104). The experiment is described as follows: Displacement of [3H]batrachotoxin from rat brain sodium channel at 10 uM. Format: tissue-based. The method in brief: as §4
Experiment [18] concerns the target T1, D(2) dopamine receptor. The experiment in a line: Compound is evaluated for binding affinity towards Dopamine receptor D2 using [3H]spiperone in CHO cells. Format: cell-based. The method in brief:
as §1

The target of experiment [19] is T7, D(3) dopamine receptor. The experiment is described as follows: Compound is evaluated for binding affinity towards recombinant human Dopamine receptor D3 using [3H]spiperone in CHO cells. Format: cell-based. In outline: as §1
For experiment [20], the target named is Alpha-2B adrenergic receptor (Homo sapiens) (UniProt P18089). The experiment in a line: Compound is evaluated for binding affinity towards Alpha-2B adrenergic receptor using [3H]yohimbine at 10 uM.
Experiment [21] concerns Sigma 2 receptor. The experiment is described as §3. The settings on record: concentration not given here. Format: tissue-based. In outline: as §4

T1 sequence (P14416 whole entry): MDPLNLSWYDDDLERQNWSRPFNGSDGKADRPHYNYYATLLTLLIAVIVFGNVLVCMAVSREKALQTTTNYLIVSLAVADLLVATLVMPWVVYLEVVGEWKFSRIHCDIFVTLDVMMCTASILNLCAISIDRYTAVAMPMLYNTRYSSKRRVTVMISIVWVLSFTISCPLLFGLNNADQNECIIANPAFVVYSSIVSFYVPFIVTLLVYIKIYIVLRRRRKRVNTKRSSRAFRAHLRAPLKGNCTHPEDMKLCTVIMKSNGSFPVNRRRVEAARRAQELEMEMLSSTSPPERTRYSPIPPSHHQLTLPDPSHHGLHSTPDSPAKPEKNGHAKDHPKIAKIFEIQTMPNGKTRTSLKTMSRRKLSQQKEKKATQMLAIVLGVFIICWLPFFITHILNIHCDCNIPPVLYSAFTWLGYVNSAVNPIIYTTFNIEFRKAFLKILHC
T7 sequence (P35462 whole entry): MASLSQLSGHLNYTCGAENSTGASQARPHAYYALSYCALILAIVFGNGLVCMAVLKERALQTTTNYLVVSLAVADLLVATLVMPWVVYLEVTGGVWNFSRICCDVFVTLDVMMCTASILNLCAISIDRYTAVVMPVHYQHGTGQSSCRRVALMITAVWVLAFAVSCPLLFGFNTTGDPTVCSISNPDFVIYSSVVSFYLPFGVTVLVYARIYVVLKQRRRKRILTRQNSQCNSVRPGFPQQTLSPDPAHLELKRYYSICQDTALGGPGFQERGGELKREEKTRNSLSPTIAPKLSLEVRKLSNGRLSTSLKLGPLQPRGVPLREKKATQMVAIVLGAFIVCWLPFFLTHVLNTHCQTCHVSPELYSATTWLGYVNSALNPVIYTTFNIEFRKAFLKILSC
Sequence of Histamine H1 receptor (P31389 whole entry): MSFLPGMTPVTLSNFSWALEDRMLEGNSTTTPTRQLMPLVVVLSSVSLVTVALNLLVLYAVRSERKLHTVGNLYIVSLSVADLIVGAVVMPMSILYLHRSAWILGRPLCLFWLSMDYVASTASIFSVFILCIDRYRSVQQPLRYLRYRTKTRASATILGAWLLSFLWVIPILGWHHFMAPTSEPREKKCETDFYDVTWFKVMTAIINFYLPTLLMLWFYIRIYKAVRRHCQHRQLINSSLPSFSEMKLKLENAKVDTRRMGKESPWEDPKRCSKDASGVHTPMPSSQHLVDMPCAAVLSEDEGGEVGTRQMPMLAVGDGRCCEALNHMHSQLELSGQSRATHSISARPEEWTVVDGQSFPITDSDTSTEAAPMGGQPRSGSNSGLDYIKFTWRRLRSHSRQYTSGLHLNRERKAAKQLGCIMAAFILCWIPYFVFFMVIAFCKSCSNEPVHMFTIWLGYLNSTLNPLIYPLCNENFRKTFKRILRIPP

With `COc1ccccc1N1CCN(CCn2c(=O)[nH]c3ccccc3c2=O)CC1`, the inhibitory constant (Ki) (commonly a measure of affinity in units of concentration, obtained from inhibition or displacement) in [1] worked out at 132 nM; in [2] it was 56 nM; in experiment [3], 685 nM; in experiment [5], 1.1 nM; in experiment [6], 1510 nM; in experiment [7], 1810 nM. Also, the inhibitory constant (Ki) amounted to 2500 nM in experiment [8]; 0.5 nM in experiment [9]; 16 nM in experiment [10]; 3680 nM in experiment [11]; 180 nM in [12]; 32 nM in experiment [13]. Further, the inhibitory constant (Ki) in experiment [14] came out at 73 nM. In addition, the Ratio in experiment [4] amounted to 6400.
In the case of `COc1ccccc1N1CCN(CC2CN=C3c4ccccc4NC(=O)N32)CC1` (stereo not drawn), the inhibition constant (Ki) in [1] came out at 239 nM; in experiment [3] it was 2320 nM; in experiment [5], 0.67 nM; in [18] it was 158 nM; in experiment [19] it was 985 nM; in [9], 0.26 nM. For the same compound, the figures for the Ki in [10] and in experiment [12] were 155 nM and 377 nM, respectively. The Ratio in [4] is 2820. The inhibition in experiment [15], in [16], in experiment [17], in [20] and in experiment [21] was less than 50% in each case.
